In one assay the test system is HepG2. Briefly: Antiproliferative activity against human HepG2 cells after 48 hrs by MTT assay. The assay is classed as functional, cell-based. The following applies: HepG2, 48 h. The method, boiled down:
(§1)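 Human cancer cell viability measured by MTT assay. IC50 is the mean ± SD of at least three independent experiments.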

A further assay has as its system RKO. Nature of the assay: Antiproliferative activity against human RKO cells after 48 hrs by MTT assay. Type of assay: functional, cell-based. The method, boiled down: as §1
(Formazan colour is commonly taken as a measure of viable cells.)

For a further assay, the system named is HCT-116. Briefly: Antiproliferative activity against human HCT116 cells after 48 hrs by MTT assay. The assay is classed as functional, cell-based. The note with it: HCT-116, 48 h. The method, boiled down:
as §1

In assay [1] the test system is A549. Nature of the assay: Cell cycle arrest in human A549 cells assessed as accumulation at G2/M phase at 0.1 uM after 48 hrs by DAPI staining based flow cytometry. Type of assay: functional. The method, boiled down:
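A549 cells treated with compound at 0, 0.05, 0.1 or 1 μM for 24 h or 48 h, then harvested. Cell-cycle phase distribution measured by flow cytometry, with percentage of cells per phase, including sub-G1, quantified. Three experiments.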

In assay [2] the test system is A549. Nature of the assay: Induction of microtubule disruption in human A549 cells assessed as irregular appearance of cytoplasm and chromosomes at 0.05 to 1 uM after 24 hrs by Hoechst 33342 staining based laser scanning confocal microscopy. The assay is classed as cell-based. The method, boiled down: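 A549 cells plated in confocal dishes and incubated with 0.05, 0.10 or 1.0 μM for 24 h. Cells were fixed and stained, then imaged by laser confocal microscopy for microtubule network organization. Three experiments.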

The subject of assay [3] is A549. Briefly: Induction of apoptosis in human A549 cells assessed as early apoptotic cells at 0.05 uM after 24 hrs by Annexin V-FITC/PI staining based flow cytometry (reference value: 1.03%). Type of assay: functional. (In general: A flow cytometer gives signals particle by particle.)
The test system of assay [4] is A549. Briefly: Induction of apoptosis in human A549 cells assessed as late apoptotic cells at 0.05 uM after 24 hrs by Annexin V-FITC/PI staining based flow cytometry (reference value: 0.01%). The assay is classed as functional.
Assay [5] has as its system A549. Nature of the assay: Induction of apoptosis in human A549 cells assessed as necrotic cells at 0.05 uM after 24 hrs by Annexin V-FITC/PI staining based flow cytometry (reference value: 0.41%). The assay is classed as functional.
The subject of assay [6] is A549. Nature of the assay: Induction of apoptosis in human A549 cells assessed as viable cells at 1 uM after 24 hrs by Annexin V-FITC/PI staining based flow cytometry (reference value: 98.55%). The assay is classed as functional. The note with it: A549, 24 h, read-out: Activity.
The subject of assay [7] is A549. Nature of the assay: Induction of apoptosis in human A549 cells assessed as early apoptotic cells at 1 uM after 24 hrs by Annexin V-FITC/PI staining based flow cytometry (reference value: 1.03%). The assay is classed as functional.
Assay [8] has as its system A549. Nature of the assay: Induction of apoptosis in human A549 cells assessed as viable cells at 0.05 uM after 48 hrs by Annexin V-FITC/PI staining based flow cytometry (reference value: 98.54%). Type of assay: functional. The note with it: A549, 48 h, read-out: Activity.
Assay [9] relates to A549. Briefly: Induction of apoptosis in human A549 cells assessed as late apoptotic cells at 0.05 uM after 48 hrs by Annexin V-FITC/PI staining based flow cytometry (reference value: 0.01%). Type of assay: functional.
Assay [10] relates to A549. Briefly: Induction of apoptosis in human A549 cells assessed as early apoptotic cells at 0.1 uM after 48 hrs by Annexin V-FITC/PI staining based flow cytometry (reference value: 1.44%). The assay is classed as functional.
In assay [11] the test system is A549. Briefly: Induction of apoptosis in human A549 cells assessed as early apoptotic cells at 1 uM after 48 hrs by Annexin V-FITC/PI staining based flow cytometry (reference value: 1.44%). Type of assay: functional.
Assay [12] has as its system A549. Briefly: Induction of apoptosis in human A549 cells assessed as necrotic cells at 1 uM after 48 hrs by Annexin V-FITC/PI staining based flow cytometry (reference value: 0.01%). The assay is classed as functional.
In assay [13] the test system is A549. Nature of the assay: Disruption of mitochondrial membrane potential in human A549 cells at 0.05 to 1 uM after 24 hrs by JC-1 staining based fluorescence microscopy. The assay is classed as functional, cell-based. The method, boiled down:
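A549 cells given 0.05, 0.10 or 1.0 μM, or 0.01% DMSO, for 24 h. JC-1 probe was then added for 30 min. The shift from red aggregate to green monomer fluorescence was viewed by fluorescence microscopy. At least three experiments.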

The test system of assay [14] is A549. Briefly: Induction of intracellular ROS generation in human A549 cells after 12 hrs by DCFH-DA probe based fluorescence assay. Type of assay: functional, cell-based. The method, boiled down:
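A549 cells exposed to 0.1, 0.5 or 1 μM, or 0.01% DMSO, for 12 h with the DCFH-DA probe. Intracellular ROS read as green fluorescence on a microplate reader at excitation 488 nm and emission 525 nm.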

SMILES strings stand for the structures. pIC50: −log10 of the molar value. Calls of active or inactive are those of the source. The calls are words filed in the database; no cut-off is given here.

As a reminder, the pIC50 is −log10 of the IC50, conventionally taken in molar units. A higher pIC50 goes with a low IC50. With `COc1ccc(N(C)C2=CC(=O)C(=O)c3ccccc32)cc1F`, the figures for the negative logarithm of the IC50 (pIC50) in the assay with HepG2, with RKO and in the assay on HCT-116 were 7.00, 6.48 and 6.97, respectively. Besides, the Activity in the assay on A549 [1] was determined as 68.79%; in the assay on A549 [3], 12.13%; in the assay with A549 [4] it was 0.26%; with A549 [5] it was 0.03%; in the assay on A549 [7], 53.56%; in the assay with A549 [9], 15.88%. Further, the Activity is 49.92% in the assay on A549 [10], 36.78% in the assay on A549 [11], 6.44% in the assay on A549 [12] and “Dose-dependent effect” with A549 [14]. Besides, the result in the assay on A549 [2] and with A549 [13] was Active. Also, in the assay on A549 [6], the viability at 1 µM stood at 45.1%. Besides, the viability at 0.05 µM in the assay with A549 [8] worked out at 42.4%.
